Assay results gathered from unrelated publications.
Compare with care: the assays were run in different laboratories.
Target: Serine/threonine-protein kinase PLK3 (PLK3, Homo sapiens, UniProt Q9H4B4)

SMILES | assay | setting | measurement | result
C[C@H]1CC[C@H](n2c3cnccc3c3cnc(Nc4ccc5c(n4)CCN(C(=O)CO)C5)nc32)CC1 | cell-free assay | 1 µM | remaining signal | 100%
C#Cc1cnc(Nc2ccnc(CO)c2)nc1Nc1ccccc1S(C)(=O)=NC#N (stereo not shown) | cell-free assay | 1 µM | remaining signal | 34%
CC#CC(=O)N1CCC[C@H]1c1nc(-c2ccc(C(=O)Nc3ccccn3)cc2)c2c(N)nccn12 | enzyme activity, inhibitor | 1 µM | inhibition | 0%
N#Cc1ccc(NC(=O)Nc2ccccc2)cc1 | cell-free assay, competition with immobilised ligand | 25 µM | remaining binding | 88%
COc1ccc2oc(-c3ccc4nc(N)oc4c3)c/c(=N\c3ccccc3NC(=O)CCN)c2c1 | binding | 1 µM | remaining binding | 101%
C1=C/COCc2cc(ccc2OCCN2CCCC2)Nc2nccc(n2)-c2cccc(c2)COC/1 | binding | 0.1 µM | remaining binding | 99%
C#Cc1cc(-c2cc(Nc3nc(N[C@@H](C)c4ccc(F)cn4)ncc3Cl)n[nH]2)ccc1C=O | enzyme activity, inhibitor | 0.2 µM | inhibition | 12.9%
CCCCC(=O)Nc1ccc(-c2ccc3ncn(CCC)c(=O)c3c2)cn1 | binding, competition with immobilised ligand | 0.5 µM | remaining binding | 98%
COc1ccc2[nH]c3c4[nH]c5ccc(OC)cc5c4c4c(c3c2c1)C(=O)NC4=O | binding | 1 µM | remaining binding | 88%
C=CC(=O)N1CCC([C@@H]2CCNc3c(C(N)=O)c(-c4ccc(Oc5ccccc5)cc4)nn32)CC1 | enzyme activity, inhibitor | 1 µM | inhibition | 2%
